Data on 10 molecules can be found in ChEMBL document CHEMBL1123166, “Design and synthesis of 2-(arylamino)-4(3H)-quinazolinones as novel inhibitors of rat lens aldose reductase” (J Med Chem, 1986).

The structures appear in SMILES notation.

Assay [1] addresses Aldo-keto reductase family 1 member B1 (Rattus norvegicus, UniProt P07943). Briefly: Compound was tested for its ability to inhibit crude aldose reductase obtained from rat lens.
For assay [2], the target named is Aldo-keto reductase family 1 member B1 (Rattus norvegicus) (UniProt P07943). Briefly: Compound was tested for its ability to inhibit crude aldose reductase obtained from rat lens at 100 uM concentration. The gist of the method:
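Crude enzyme prepared from rat lens. Reaction at pH 6.2 in 0.1 M phosphate buffer with 0.104 mM NADPH and 1.5 mM DL-glyceraldehyde as substrate. NADPH consumption followed at 340 nm against a blank lacking substrate. Percent inhibition from rate versus substrate-only control. IC50 from linear regression of log dose-response using at least three concentrations, three replicates each, for compounds exceeding 50% inhibition at 100 μM.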

Consider `O=C(O)c1ccc(Nc2nc3ccccc3c(=O)[nH]2)cc1`, for which the IC50 (as a rule, the point on the concentration scale where inhibition reaches its midpoint) in assay [1] came out at 50 µM.
Take `Oc1nc(NCc2ccccc2)nc2ccccc12`: the inhibition – broadly, the percentage by which the read-out fell short of the control – in assay [2] worked out at 3.9%.
In assay [1], `O=c1[nH]c(Nc2ccc(O)cc2)nc2ccccc12` registered an IC50 of 75 µM.
In assay [2], `O=S(=O)(O)c1ccc(Nc2nc(O)c3ccccc3n2)cc1` came in with an inhibition of 42.6%.
In turn, `O=C(O)c1ccc(Nc2nc3ccccc3c(=O)[nH]2)cc1O` showed an IC50 in assay [1] of 57 µM.
`COc1cc2nc(NCc3ccccc3)nc(O)c2cc1OC`: the inhibition in assay [2] worked out at 22.4%.
`Cc1nc2ccccc2c(=O)n1-c1ccc(C(=O)O)cc1`: half-maximal inhibition in assay [1] (IC50) required 214 µM.
Molecule `Oc1nc(Nc2ccccc2)nc2ccccc12` registered an inhibition in assay [2] of 5.9%.
The molecule `COc1cc2nc(Nc3ccccc3)nc(O)c2cc1OC` came in with an inhibition in assay [2] of 17.4%.
Molecule `COc1cc2nc(Nc3ccc(C(=O)O)cc3)[nH]c(=O)c2cc1OC` yielded a 50% inhibitory concentration (IC50) in assay [1] of 34 µM.
